CXCR6 block = CXCR6 receptor inhibitors, primary screen, cell-based, beta-arrestin, luminescence, CHO-K1 PathHunter, 1536-well. C-X-C chemokine receptor type 6 (Homo sapiens), O00574. inhibition, % at 20 µM. 360,000 tested, 0.36% active; in the data active = inhibition above about 34%, passing the limit was not always enough;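 note: antagonist mode with CXCL16 agonist at 10 nM final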
APJ antag = antagonists of human apelin receptor APJ, primary screen, CHO-K1 cells, beta-arrestin complementation, luminescence | P35414 | 330,000 tested, 0.32% active | inhibition, % at 20 µM;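 active = inhibition above about 40% at 20 µM, limit read from the data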;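 note: cells challenged with 10 nM apelin-13 agonist together with compound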
CCR6 antag = CCR6 receptor antagonists, primary screen, cell-based, CHO-K1, luminescence, beta-arrestin, uHTS; C-C chemokine receptor type 6 (Homo sapiens), P51684; CHO-K1 CCR6 PathHunter beta-arrestin, CCL20-stimulated; inhibition, % at 20 µM; 340,000 tested, 0.49% active;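 active = compounds whose inhibition of the agonist-driven luminescence signal at 20 µM reaches about 50%, limit read from the data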;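 note: cells stimulated with CCL20 at 14 nM final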
APJ ag = agonists of human apelin receptor APJ, primary screen, CHO-K1 cells, PathHunter beta-arrestin, luminescence. P35414. 0% DMSO wells, 100% apelin. activation, % at 20 µM. 330,000 tested, 0.11% active;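 active = activation more than six SD over the plate average, tested at 20 µM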
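Test system – PathHunter CHO-K1 APJ (AGTRL-1) beta-arrestin reporter cells · Input – 1000 cells/well · Compound – single test compound dose, 20 µM final, 1% DMSO · Times – compound stimulation 90 min at 25 °C, detection 60 min · Technique – beta-gal luminescence · Read-out basis – APJ–arrestin association signal · Control set – negative DMSO alone, positive Apelin-13 at 10 nM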
HTR2A ag = mouse Htr2a agonists via beta-arrestin recruitment, primary screen, cell-based, luminescence | 360,000 tested, 0.66% active | CHO-K1 mHTR2A beta-arrestin complementation; percent of 30 µM serotonin response | 5-hydroxytryptamine receptor 2A (Mus musculus), P35363 | activation, % at 7.6 µM;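 active = activation above a run cutoff, the mean activation of all tested compounds plus 3 SD, cut at about 14% in these data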
EBI2 antag = EBI2 receptor antagonists, beta-arrestin recruitment, primary screen, cell-based, luminescence, 7a,25-OHC stimulation, uHTS | 360,000 tested, 0.81% active | 7a,25-OHC stimulated | G-protein coupled receptor 183 (Homo sapiens), P32249 | inhibition, % at 5 µM | AID 651636, 2012; in the data active = inhibition above about 38%;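 note: enzyme fragment complementation signal reports receptor beta-arrestin coupling in cells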
MOR ag counter = OPRM1 agonists via beta-arrestin recruitment, confirmation, counter-screen for mouse HTR2A agonist project, cell-based, luminescence, single concentration; shares compounds with HTR2A ag; U2OS OPRM1 beta-arrestin PathHunter; DMSO 0%, DAMGO 9.3 µM 100%; activation, % at 9.3 µM; 2,300 tested, 5.3% active;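 active = mean activation above the mean of DMSO-only wells plus 3 SD, cut at about 0.5% in these data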
Target sequence (P35372 whole entry, looked up): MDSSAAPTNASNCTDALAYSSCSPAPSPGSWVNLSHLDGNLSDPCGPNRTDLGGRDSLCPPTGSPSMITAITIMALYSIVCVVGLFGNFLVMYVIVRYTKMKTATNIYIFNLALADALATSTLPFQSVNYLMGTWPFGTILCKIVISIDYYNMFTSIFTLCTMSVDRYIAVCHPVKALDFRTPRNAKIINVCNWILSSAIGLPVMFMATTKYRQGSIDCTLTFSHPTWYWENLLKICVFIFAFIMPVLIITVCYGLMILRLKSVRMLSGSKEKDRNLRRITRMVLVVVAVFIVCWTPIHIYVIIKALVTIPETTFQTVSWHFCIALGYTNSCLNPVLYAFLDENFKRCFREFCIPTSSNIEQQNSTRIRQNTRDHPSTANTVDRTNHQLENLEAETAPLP
m5-HT2A ag conf = mouse HTR2A agonists, beta-arrestin recruitment, confirmation, cell-based, luminescence, CHO-K1 PathHunter, triplicate. AID 624381, 2012. activation, % at 7.6 µM. 2,300 tested, 19% active. shares compounds with HTR2A ag. DMSO 0%, 30 µM serotonin 100%;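 active = mean activation across triplicates above the hit threshold derived in the original primary screen, cut at about 15% in these data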
Numbers stand for hits; - = inactive; . = not tested or not shown. Shown are actives, neighbours in structure and some others; about 2.1% of the full set was active somewhere.

SMILES | CXCR6 block | APJ antag | CCR6 antag | APJ ag | HTR2A ag | EBI2 antag | MOR ag counter | m5-HT2A ag conf
CCCC1CC(C(=O)NC(C(C)Cl)C2OC(SC)C(O)C(O)C2O)N(C)C1 (configuration not stated) | - | - | - | - | - | - | . | .
O=C(CN1c2cccc3cccc(c23)S1(=O)=O)N1CCOCC1 | - | - | - | - | - | - | . | .
COc1ccc(Cl)cc1S(=O)(=O)N1CCCc2ccccc21 | - | - | - | - | - | - | . | .
Cc1cc(C)c(C)c(Cn2c(CO)nc3ccccc32)c1C | - | - | - | - | 15 | - | - | -
Cc1nn(C)cc1/C=N\NC(=O)c1ccc(Cn2cc(Cl)cn2)cc1 | - | - | - | - | - | - | . | .
O=C(CCN1CCN(c2ccccc2)CC1)Nc1ccccc1F | - | - | - | - | - | - | . | .
CNCCCN1c2ccccc2CCc2ccccc21 | - | - | - | - | 31 | - | - | -
Clc1ncc(CN2CCN(c3ccccc3)CC2)s1 | - | - | - | - | 31 | - | - | 84
Cc1cccc(C)c1NC(=O)C1(N(Cc2ccco2)C(=O)c2ccccn2)CCCC1 | - | - | - | - | - | - | . | .
C=C(C)c1cccc(C(C)(C)NC(=O)Nc2ccc(C)cn2)c1 | - | - | - | - | 15 | - | - | 32
COC(=O)[C@H]1C[C@@]2(O)CN(S(=O)(=O)c3ccc(C)cc3)C[C@@]2(OC(=O)NCc2ccccc2F)C[C@H]1C(=O)OC | - | . | . | . | 19 | - | - | -
CCOC(=O)n1c(=O)n(C)c2ccc(Br)cc21 | - | - | - | - | - | - | . | .
CCc1c(C)nc(N2CCN(c3ccccc3F)CC2)[nH]c1=O | - | - | - | - | 20 | - | 0.9 | -
Cn1c(N)c(C(=O)COC(=O)CNC(=O)c2ccc(Cl)cc2Cl)c(=O)n(C)c1=O | - | - | - | - | 14 | - | - | -
Cc1ccc(C(=O)OCC(=O)NCc2cccc(Cl)c2)cc1S(=O)(=O)N1CCCCC1 | - | - | - | - | 17 | - | - | -
COc1ccc(-c2nnn(CC(=O)c3c[nH]c4ccccc34)n2)cc1OC | - | - | - | - | - | - | . | .
COc1ccc(C2CC(c3ccc4ccccc4c3)=NN2C(=O)COC(=O)C2CCC(=O)N2)cc1 (configuration not stated) | - | - | - | - | 15.3 | - | - | -
Cn1c(NC(=O)c2cccs2)cc(=O)n(C)c1=O | - | - | - | - | - | - | . | .
COc1ccc(Cl)cc1S(=O)(=O)N1CCN=C1C | - | - | - | - | 24.1 | - | - | -
COc1cc(CN2CCN(c3ccccc3F)CC2)cc(OC)c1O | - | - | - | - | 16 | - | - | 30
Cc1cccc(-n2c(C)cc(/C=C3\C(=N)N4N=C(CC(C)C)SC4=NC3=O)c2C)c1 | - | - | - | - | - | - | . | .
O=S(=O)(N/N=C/c1c(F)cccc1Cl)c1ccccc1 | - | - | - | - | - | - | . | .
CC(=O)c1ccc(NC(=O)CN2CCC(NC(=O)c3ccccc3C)CC2)cc1 | - | . | . | . | 23 | - | - | -
O=C1N=C(N2CCCC2)S/C1=C\c1ccccc1 | - | - | - | - | - | - | . | .
O=C(c1ccc(Cl)cc1)C1CCN(C(=O)c2ccccc2)CC1 | - | - | - | - | - | - | . | .
SMILES | CXCR6 block | APJ antag | CCR6 antag | APJ ag | HTR2A ag | EBI2 antag | MOR ag counter | m5-HT2A ag conf
N#Cc1nc(Cc2ccccc2)oc1NCc1ccccc1Cl | - | - | - | - | - | - | . | .
CCOC(=O)C1CCN(C(=O)CSCc2nc(-c3ccc(OCC)cc3)oc2C)CC1 | - | - | - | - | 16 | - | - | -
CC(=O)c1cnn(-c2ccccc2)c1C | - | - | - | - | - | - | . | .
O=C(CN(CC1CCCO1)C(=O)CCC(=O)Nc1nccs1)NCc1ccccc1 (configuration not stated) | - | - | - | - | - | - | . | .
COc1ccc(/C=C/C(=O)c2ccc(OC)cc2OC)cc1 | - | - | - | - | - | - | . | .
CC(C)c1cc(C(=O)N2CCCC(Nc3ccc(F)c(F)c3)C2)nc(N)n1 (configuration not stated) | - | - | - | - | - | - | . | .
O=C(CSc1nnc(CNC(=O)c2ccco2)o1)Nc1ccc(Cl)cc1 | - | - | - | - | - | - | . | .
Cc1csc2c(N3CCN(C(=S)Nc4ccc(C(F)(F)F)cc4)CC3)ncnc12 | - | - | - | - | 32 | - | - | -
CN(C)c1ccc(NC(=O)c2sc(SCC(=O)Nc3ccc(Br)cc3)nc2N)cc1 | - | - | - | - | - | - | . | .
Cc1cc(OC(=O)c2cccc(F)c2)c([N+](=O)[O-])c(=O)[nH]1 | - | - | - | - | 15 | - | - | -
O=C(Nc1c(C(=O)N2CCOCC2)cnn1-c1ccccc1)c1ccccc1 | - | - | - | - | - | - | . | .
CN(C(=O)CSC1=NCCS1)c1ccccc1 | - | - | - | - | 15 | - | 0.9 | -
Cc1noc(/C=C/N(C)C)c1S(=O)(=O)N1CCCC(C(=O)NCc2ccc(F)cc2)C1 (configuration not stated) | . | - | . | - | . | . | . | .
CC(=O)N1CCN(C(=S)NC(=O)c2ccc(S(=O)(=O)N3CCOCC3)cc2)CC1 | - | - | - | - | 16 | - | - | -
O=C(O)C1CCCCC1C(=O)NCCc1c[nH]c2ccccc12 (configuration not stated) | - | - | - | - | 38 | - | - | 15
CC[C@@H]1C=C(C(=O)O)[C@H](c2ccc(C)cc2)N1S(=O)(=O)c1ccc(C)cc1 | - | - | - | - | - | - | . | .
COc1ccc(CNC(=O)CCCn2nc(C)n3ccnc3c2=O)cc1 | - | - | - | - | 25 | - | - | -
CC(C)(C)c1ccc(OCC(=O)N2CCN(c3ncccn3)CC2)cc1 | - | - | - | - | - | - | . | .
Nc1cc(Cl)nnc1Cl | - | - | - | - | 19 | - | - | -

Screening data (PubChem)
